Results: ChEMBL document CHEMBL3616457, “Synthesis and biological evaluation of new symmetric curcumin derivatives” (Bioorg Med Chem Lett, 2015)
≈ marks a conversion by molar mass, not a printed value. Calls of active or inactive are those of the source. The calls are words filed in the database; no cut-off is given here.

What was measured:
[1] = Antioxidant activity assessed as DPPH radical scavenging activity; format: physicochemical
Outline: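 DPPH stock 0.1 mmol in DMSO. 1 mL sample diluted with 2 mL DMSO, mixed with 2 mL DPPH stock, absorbance at 517 nm. Tested at 10–50 μg/mL. % inhibition = [(blank−test)/blank]×100, IC50 derived from the concentration series. Run twice.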

[2] = Antioxidant activity assessed as H2O2 scavenging activity; format: physicochemical
Outline: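 H2O2 prepared at 2.0 mM in 0.2 M phosphate buffer pH 7.4. Compounds at 10–50 μg/mL added to 0.6 mL of this solution and made up to 4 mL with buffer. H2O2 absorbance read at 230 nm against a buffer blank. % inhibition = [(blank−test)/blank]×100, IC50 derived from the concentration series.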

[3] = Anti-inflammatory activity assessed as inhibition of bovine serum albumin denaturation at 10 to 500 ug/ml incubated for 15 mins at 37 degC; format: functional
Outline: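 Compounds dissolved in minimal DMF, diluted in 0.2 M phosphate buffer pH 7.4 (final DMF <2.5%). 4 mL test solution mixed with 1 mL of 1 mM albumin and held 15 min at 37 °C, then heated 15 min at 70 °C to denature. After cooling, turbidity read at 660 nm. % inhibition calculated against a no-drug control.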

[4] = system: A549; test: Cytotoxicity against human A549 cells at 1 to 500 ug/ml incubated for 24 hrs by MTT assay; format: functional, cell-based
Outline: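 A549 lung cancer cells grown in MEM with 10% FBS, penicillin and streptomycin, at 37 °C under 5% CO2. Compounds made up at 2 mg/mL in DMSO, filter-sterilized, diluted in medium to 1, 10, 50, 100 and 500 μg/mL. Exposure 24 h, 0.1% DMSO control. MTT (5 mg/mL stock) added for 4 h, formazan dissolved in DMSO, read at 545 nm. Triplicate.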

Row | SMILES | IC50 [1] [µg/mL] | IC50 [2] [µg/mL] | inhibition [3] | Activity [4]
1 | COc1cc(/C=C/C(=O)/C=C(O)/C=C/c2ccc(OCC(=O)Nc3ccc(C)cc3)c(OC)c2)ccc1OCC(=O)Nc1ccc(C)cc1 | 22.85 (≈ 34.5 µM) | 61.98 (≈ 93.5 µM) | Active | Active
2 | COc1cc(/C=C/C(=O)/C=C(O)/C=C/c2ccc(OCC(=O)Nc3ccccc3)c(OC)c2)ccc1OCC(=O)Nc1ccccc1 | 23.77 (≈ 37.5 µM) | 63.7 (≈ 100 µM) | Active | Active
3 | O=C1O[C@H]([C@@H](O)CO)C(O)=C1O [ASCORBIC ACID] | 32.74 (≈ 186 µM) | 67.54 (≈ 383 µM) |  | 
4 | O=C(O)Cc1ccccc1Nc1c(Cl)cccc1Cl |  |  | Active | 
5 | COc1cc(/C=C/C(=O)/C=C(O)/C=C/c2ccc(OCC(=O)N(C)c3ccccc3)c(OC)c2)ccc1OCC(=O)N(C)c1ccccc1 | 12.05 (≈ 18.2 µM) | 63.21 (≈ 95.4 µM) | Active | Active
6 | COc1cc(/C=C/C(=O)/C=C(O)/C=C/c2ccc(OCC(=O)NC3CCCCC3)c(OC)c2)ccc1OCC(=O)NC1CCCCC1 | 16 (≈ 24.7 µM) | 26.14 (≈ 40.4 µM) | Active | Active
7 | CCN(CC)C(=O)COc1ccc(/C=C/C(=O)/C=C(O)/C=C/c2ccc(OCC(=O)N(CC)CC)c(OC)c2)cc1OC | 19.68 (≈ 33.1 µM) | 68.16 (≈ 115 µM) | Active | Active
8 | COc1cc(/C=C/C(=O)/C=C(O)/C=C/c2ccc(OCC(=O)Nc3cccc4ccccc34)c(OC)c2)ccc1OCC(=O)Nc1cccc2ccccc12 | 12.65 (≈ 17.2 µM) | 41.4 (≈ 56.3 µM) |  | Active
9 | COc1cc(/C=C/C(=O)/C=C(O)/C=C/c2ccc(OCC(=O)Nc3ccc(F)cc3)c(OC)c2)ccc1OCC(=O)Nc1ccc(F)cc1 | 24.26 (≈ 36.2 µM) | 70.51 (≈ 105 µM) | Active | Active
10 | COc1cc(/C=C/C(=O)CC(=O)/C=C/c2ccc(O)c(OC)c2)ccc1O [CURCUMIN] | 14.83 (≈ 40.3 µM) | 34.71 (≈ 94.2 µM) | Active | Active
11 | COc1cc(/C=C/C(=O)/C=C(O)/C=C/c2ccc(OCC(=O)Nc3ccc(Cl)cc3)c(OC)c2)ccc1OCC(=O)Nc1ccc(Cl)cc1 | 12.92 (≈ 18.4 µM) | 65.4 (≈ 93 µM) |  | Active
